Measurements reported in ChEMBL document CHEMBL1770105, “Discovery and evaluation of pyrazolo[1,5-a]pyrimidines as neuropeptide Y1 receptor antagonists” (Bioorg Med Chem Lett, 2011).

Tests used:
[1] = target: T1, Neuropeptide Y receptor type 1 (Homo sapiens, UniProt P25929); test: Displacement of [125I]-PYY from human recombinant NPY Y1 receptor overexpressed in membrane of Sf9 cells
T1 sequence (P25929 whole entry): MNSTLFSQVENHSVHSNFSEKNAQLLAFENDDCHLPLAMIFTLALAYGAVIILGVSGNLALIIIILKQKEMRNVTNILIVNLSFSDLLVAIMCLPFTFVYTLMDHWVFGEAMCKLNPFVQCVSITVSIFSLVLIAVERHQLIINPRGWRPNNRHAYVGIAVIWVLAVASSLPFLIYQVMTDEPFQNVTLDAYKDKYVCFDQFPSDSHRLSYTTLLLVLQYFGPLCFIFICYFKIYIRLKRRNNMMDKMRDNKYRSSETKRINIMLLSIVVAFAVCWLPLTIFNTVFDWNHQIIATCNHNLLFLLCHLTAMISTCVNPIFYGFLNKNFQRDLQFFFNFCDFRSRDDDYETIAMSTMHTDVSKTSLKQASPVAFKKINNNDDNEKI
How it was run: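 Human Y1 receptor: 125I-PYY displacement on Sf9 membranes overexpressing recombinant hY1R. Ki values are single determinations run in triplicate.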

[2] = Ratio of fraction unbound drug level in brain to plasma in Mdr1a/1b knockout mouse to FVB mouse at 5 mg.kg, sc after 0.5 hrs; format: ADME, organism-based
How it was run: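 Brain and plasma levels measured in Mdr1a/1b knockout and wild-type FVB mice 0.5 h after a 5 mg/kg sc dose. Brain/plasma ratios calculated from unbound fractions, measured by equilibrium dialysis of brain homogenate and plasma. Result expressed as knockout B/P over FVB B/P.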

[3] = target: T1, Neuropeptide Y receptor type 1; test: Antagonist activity at NPY Y1 receptor in human SK-N-MC cells assessed as inhibition of NPY-induced calcium mobilization by FLIPR assay; format: functional, cell-based
How it was run: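 SK-N-MC neuroblastoma cells plated at 25,000/well 4 days ahead, loaded with Fluo-3 for 1 h in 5% CO2, washed and resuspended in assay buffer (5 mM KCl, 115 mM NaCl, 0.96 mM NaH2PO4, 1 mM MgSO4, 2 mM CaCl2, 5 mM D-glucose) containing test compound.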

[4] = Plasma clearance in Sprague-Dawley rat at 1 mg/kg, iv and 3 mg/kg, po; format: ADME, organism-based
How it was run: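 Overnight-fasted, jugular-vein-cannulated SD rats (water ad libitum) dosed by oral gavage (3 mg/kg in 0.5% methyl cellulose, 2 mL/kg, n = 2) or iv via the jugular vein (1.0 mg/kg in 50% PEG, 1 mL/kg, n = 2).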

[5] = Fraction unbound in Sprague-Dawley rat plasma at 1 mg/kg, iv and 3 mg/kg, po; format: ADME, organism-based
Rattus norvegicus [6] = test: Unbound plasma clearance in Sprague-Dawley rat 1 mg/kg, iv and 3 mg/kg, po; format: ADME, organism-based; details: in vivo
Rattus norvegicus [7] = test: Antihypertensive activity in Sprague-Dawley rat assessed as inhibition of NPY-induced increase in arterial pressure at 3 mg/kg, iv; format: functional; details: Artery
How it was run: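 Overnight-fasted SD rats anesthetized with inactin (100 mg/kg ip), tracheal and femoral arterial/venous cannulae, on a heated pad. Arterial pressure and heart rate recorded every 5 s. NPY given as iv bolus every 15 min. After the third NPY bolus, compound given iv at 3 mg/kg in saline (1 mL/kg), followed by three further NPY injections.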

Row | Ki [1] [nM] | IC50 [3] [nM] | clearance [4] [mL/min/kg] | fraction unbound [5] | CL (Rattus norvegicus [6]) [mL/min/kg] | SMILES | Knockout-to-FVB ratio of unbound brain/plasma ratio [2] | inhibition in vivo at 3 mg/kg (Rattus norvegicus [7]) [%]
1 | 8 | 207 | 25 | 0.011 | 2273 | CCCOc1cc(Cl)c(-c2c(C)nn3c(NCCNC4CCOCC4)cc(C)nc23)c(Cl)c1 | – | 0
2 | 5 | – | – | – | – | COc1cc(Cl)c(-c2c(C)nn3c(NCC(C)NC4CCOCC4)cc(C)nc23)c(Cl)c1 (racemic) | 10 | –
3 | 21 | – | – | – | – | Cc1cc(C)c(-c2c(C)nn3c(NCCNC4CCCC4)cc(C)nc23)c(C)c1 | – | –
4 | 38 | – | – | – | – | Cc1cc(NCCNC2CCCC2)n2nc(C)c(-c3c(Cl)cccc3Cl)c2n1 | – | –
5 | 3 | 15 | 28 | 0.029 | 996 | CCOc1cc(Cl)c(-c2c(C)nn3c(NCCNC4CCOCC4)cc(C)nc23)c(Cl)c1 | – | 47

Row | SMILES | Ki [1] [nM] | IC50 [3] [nM] | clearance [4] [mL/min/kg] | fraction unbound [5] | CL (Rattus norvegicus [6]) [mL/min/kg] | Knockout-to-FVB ratio of unbound brain/plasma ratio [2] | inhibition in vivo at 3 mg/kg (Rattus norvegicus [7]) [%]
6 | COc1cc(Cl)c(-c2c(C)nn3c(NCCNCCF)cc(C)nc23)c(Cl)c1 | 22 | – | – | – | – | 4 | –
7 | COc1cc(Cl)c(-c2c(C)nn3c(NCCNCC(F)F)cc(C)nc23)c(Cl)c1 | 383 | – | – | – | – | 2 | –
